Assays:
Hepatitis C virus [1] = assay: Antiviral activity against HCV1B BM4-5 infected in human Huh7.5 cells assessed as decrease in intracellular viral RNA treated for 3 days measured 24 hrs after last dose by luciferase reporter gene-based […]; type: functional, organism-based, Hepacivirus hominis; settings: genotype 1b BM4-5, Huh-7
Outline: (§1)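 Huh-7.5.1 human hepatoma cells stably carried the BM4-5 FEO (genotype 1B) or SGR-JFH-1 FEO (genotype 2A) replicon, selected with 500 μg/ml G-418. Cells were seeded at 10,000 per well and incubated with compound up to 100 μM (0.3% DMSO final) for 48 to 72 h. Luciferase light units gave dose-response EC50s. Each condition was run in triplicate, with 3 or 4 experimental replicates.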

Hepatitis C virus [2] = assay: Antiviral activity against HCV2A SGR-JFH-1 infected in human Huh7.5 cells assessed as decrease in intracellular viral RNA treated for 3 days measured 24 hrs after last dose by luciferase reporter gene-based […]; type: functional, organism-based, Hepacivirus hominis; settings: genotype 2a SGR-JFH-1, Huh-7; outline: as §1
[3] = Cytotoxicity against human Huh7.5 cells administered for 3 days measured 24 hrs after last dose by neutral red dye uptake assay; type: cell-based, Huh-7
[4] = Selectivity index, ratio of CC50 for human Huh7.5 cells to EC50 for HCV genotype 1B BM4-5 infected in human Huh7.5 cells; parameters: species or system Huh-7
Outline: (§2)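 SI is CC50 divided by EC50, both from the same BM4-5 FEO (1B) or SGR-JFH-1 FEO (2A) replicon Huh-7.5.1 cultures. Cells (10,000 per well) got compound up to 100 μM (0.3% DMSO final) for 48 to 72 h. EC50 came from the luciferase read-out, CC50 from a fluorescent viability/death assay. Each condition was run in triplicate.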

[5] = Selectivity index, ratio of CC50 for human Huh7.5 cells to EC50 for HCV genotype 2A SGR-JFH-1 infected in human Huh7.5 cells; parameters: species or system Huh-7; outline: as §2

EC50 (Hepatitis C virus [1]) [µM]	EC50 (Hepatitis C virus [2]) [µM]	SMILES	CC50 at 72 h [3] [µM]	Selectivity Index [4]	Selectivity Index [5]
> 100	> 100	Nc1ncnc2c1ncn2C[C@H](CO)OCP(=O)(O)O	> 100	–	–
> 100	> 100	Nc1ncnc2c1ncn2C[C@@H](CO)OCP(=O)(O)O	> 100	–	–
2.02	6.5	CCCCCCCCCCCCCCCCOCCCOP(=O)(O)CO[C@H](CO)Cn1cnc2c(N)ncnc21	85.3	42	13

The remaining lines, values behind:

SMILES	EC50 (Hepatitis C virus [1]) [µM]	EC50 (Hepatitis C virus [2]) [µM]	CC50 at 72 h [3] [µM]	Selectivity Index [4]	Selectivity Index [5]
CCCCCCCCCCCCCCCCCCOCCOP(=O)(O)CO[C@@H](CO)Cn1cnc2c(N)ncnc21	7	26.7	> 100	>14	>4
CCCCCCCCCCCCCCCCOCCCOP(=O)(O)CO[C@@H](CO)Cn1cnc2c(N)ncnc21	6.71	41	> 100	>15	>2
CCCCCCCCCCCCCCCCCCOCCOP(=O)(O)CO[C@H](CO)Cn1cnc2c(N)ncnc21	1.31	0.69	35.6	27	52

Source: ChEMBL document CHEMBL1649435, “The octadecyloxyethyl ester of (S)-9-[3-hydroxy-2-(phosphonomethoxy) propyl]adenine is a potent and selective inhibitor of hepatitis C virus replication in genotype 1A, 1B, and 2A replicons” (Antimicrob Agents Chemother, 2009)
